According to ChEMBL document CHEMBL3734686, “Synthesis, Photophysical Properties, and Biological Evaluation of trans-Bisthioglycosylated Tetrakis(fluorophenyl)chlorin for Photodynamic Therapy” (J Med Chem, 2015):
Active and inactive are the calls of the source.

Experiments:
HeLa = test: Photocytotoxicity against human HeLa cells assessed as cell survival preincubated for 24 hrs followed by irradiation at 16 J/cm2 measured at 24 hrs by WST-8 assay; assay type: functional, cell-based; details: light or radiation study
Summary of the method: (§1)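 Cells (5 × 10^3/well) in DMEM with 10% FCS, 24 h at 37°C, 5% CO2; photosensitizer 1–50000 nM (1% DMSO final) for 24 h, washed, fresh medium. Irradiated with 100-W halogen lamp through λ>500 nm or λ>600 nm cutoff filter to 16 J·cm−2; WST-8 absorbance at 450 nm 24 h later, survival normalized to no-drug wells.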

4T1 [1] = test: Drug uptake in mouse 4T1 cells implanted in BALB/c mouse assessed per gram of tissue at 0.18 mg/kg, ip after 12 hrs by HPLC-based fluorescence analysis; assay type: ADME, organism-based; details: in vivo
Summary of the method: (§2)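 Female BALB/c mice with 4T1 cells (1 × 10^6 in HBSS) implanted in left rear thigh; single i.p. dose, 7 in ethanol/PEG400/H2O (2/3/5) with 0.1% DMSO, mono-L-aspartyl chlorin e6 in saline; kept dark until sacrifice. Tissues washed, frozen, homogenized in CH3OH/DMSO/H2O (32/8/1), centrifuged 2300×g; supernatant analysed by HPLC with fluorescence detection; three animals per time point.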

[2] = Induction of reactive oxygen generation assessed as quantum yield of hydrogen peroxide generation in O2 saturated PBS containing 1% DMSO under photoirradiation by spectrometry relative to control hematoporphyrin; assay type: physicochemical; details: buffer
Summary of the method: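 Photosensitizer (1.00 µM) with HPF (2.00 µM) in PBS containing 1% DMSO, oxygenated 1 min, irradiated with 100-W halogen lamp through λ>500 nm cutoff filter at 37°C; hematoporphyrin as reference.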

[3] = Photocytotoxicity against mouse B16-F1 cells assessed as cell survival preincubated for 24 hrs followed by irradiation at 16 J/cm2 measured at 24 hrs by WST-8 assay; assay type: functional, cell-based; details: B16-F1, light or radiation study; summary of the method: as §1
4T1 [4] = test: Antitumor activity against mouse 4T1 cells implanted in BALB/c mouse at 0.045 mg/kg, ip assessed as tumor growth inhibition administered for 48 hrs followed by irradiation at 40 mW/cm2 measured after 7 days; assay type: functional, organism-based
Summary of the method: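 Female BALB/c mice carried 4T1 thigh tumours (1 × 10^6 cells) of 50–60 mm3. They were dosed i.p. at 250–31.25 nmol·kg−1 in ethanol/PEG400/H2O (2/3/5) containing 0.1% DMSO and kept dark. At 48 h the tumour was irradiated with a 100-W halogen lamp at 40 mW·cm−2 for 20.1 min. Tumour size was measured daily by caliper as length × width²/2 and normalised to day 0.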

[5] = Drug uptake in BALB/c mouse small intestine implanted with mouse 4T1 cells assessed per gram of tissue at 0.18 mg/kg, ip after 48 hrs by HPLC-based fluorescence analysis; assay type: ADME, organism-based; details: in vivo; summary of the method: as §2

Drug uptake (4T1 [1]): 4 ng/g | Ratio [2]: 0.18 | Drug uptake [5]: 9.5 ng/g
Structure (SMILES): CN1CC2C3=N/C(=C(/c4c(F)c(F)c(S[C@@H]5O[C@H](CO)[C@@H](O)[C@H](O)[C@H]5O)c(F)c4F)C4=N/C(=C(/c5c(F)c(F)c(F)c(F)c5F)c5ccc([nH]5)/C(c5c(F)c(F)c(S[C@@H]6O[C@H](CO)[C@@H](O)[C@H](O)[C@H]6O)c(F)c5F)=C5/C=CC(=N5)C3c3c(F)c(F)c(F)c(F)c3F)C=C4)C2C1 (stereo partly specified)
EC50 (HeLa): 500 pM | EC50 [3]: 500 pM | Activity (4T1 [4]): Active
